Source: ChEMBL document CHEMBL4052605, “Lissoclibadin 1, a Polysulfur Aromatic Alkaloid from the Indonesian Ascidian Lissoclinum cf. badium, Induces Caspase-Dependent Apoptosis in Human Colon Cancer Cells and Suppresses Tumor Growth in Nude Mice” (J Nat Prod, 2017)

What was measured:
Type in all cases: functional, cell-based
[1] = tested on: HCT-15; experiment: Antiproliferative activity against human HCT15 cells after 24 hrs by WST-1 assay; settings: HCT-15, 24 h
Procedure, shortened: (§1)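 WST-1 viability assay. Cells seeded at 5 × 10^3 per well and grown 24 h, then given lissoclibadins at 0.1−40 μM (etoposide 1.0−100 μM) in triplicate for 24 h. WST-1 added and absorbance read 4 h later at 450 nm, background subtracted at 650 nm. Viability expressed as % of control; IC50 taken as 50% inhibition of viability. Three experiments, mean ± SD.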

[2] = tested on: NCI-H28; experiment: Antiproliferative activity against human NCI-H28 cells after 24 hrs by WST-1 assay; settings: NCI-H28, 24 h; procedure, shortened: as §1
[3] = tested on: HeLa S3; experiment: Antiproliferative activity against human HeLaS3 cells after 24 hrs by WST-1 assay; settings: HeLa S3, 24 h; procedure, shortened: as §1
[4] = tested on: MCF7; experiment: Antiproliferative activity against human MCF7 cells after 24 hrs by WST-1 assay; settings: MCF7, 24 h; procedure, shortened: as §1

| Compound | IC50 [1] | IC50 [2] | IC50 [3] | IC50 [4] |
| --- | --- | --- | --- | --- |
| COc1cc(CCN(C)C)c2c(c1O)SSSSS2 [ISOLISSOCLINOTOXIN B] | 4.2 µM | 6.4 µM | 5.9 µM | 6.4 µM |
| COc1cc(CCN(C)C)c2sc3c(O)c(OC)cc(CCN(C)C)c3ssc2c1O [LISSOCLIBADIN 4] | 17.2 µM |  | 17.8 µM |  |
| COc1c(OC)c2c(c(CCN(C)C)c1SC)SSc1c(CCN(C)C)c(SC)c(OC)c(OC)c1SSc1c(OC)c(OC)c(SC)c(CCN(C)C)c1SSc1c(CCN(C)C)c(SC)c(OC)c(OC)c1SS2 | 4.9 µM | 7.1 µM | 6.3 µM | 11.8 µM |
